Data on 17 compounds can be found in ChEMBL document CHEMBL1687890, “Design, synthesis, pharmacological evaluation, and structure-activity study of novel endomorphin analogues with multiple structural modifications” (J Med Chem, 2011).

Series [1] concerns the target T1, Mu-type opioid receptor (Rattus norvegicus, UniProt P33535). Nature of the series: Displacement of [3H]DAMGO from mu opioid receptor in rat brain membrane homogenate by liquid scintillation counting. The class given is cell membranes. In general terms: Displacement assays read how much labelled ligand stays bound in the presence of the test substance.
The target in series [2] is Delta-type opioid receptor (Rattus norvegicus, UniProt P33533). Nature of the series: Displacement of [3H][Ile5,6]deltorphin2 from delta opioid receptor in rat brain membrane homogenate by liquid scintillation counting. The class given is cell membranes.
Chain of Delta-type opioid receptor (P33533 whole entry): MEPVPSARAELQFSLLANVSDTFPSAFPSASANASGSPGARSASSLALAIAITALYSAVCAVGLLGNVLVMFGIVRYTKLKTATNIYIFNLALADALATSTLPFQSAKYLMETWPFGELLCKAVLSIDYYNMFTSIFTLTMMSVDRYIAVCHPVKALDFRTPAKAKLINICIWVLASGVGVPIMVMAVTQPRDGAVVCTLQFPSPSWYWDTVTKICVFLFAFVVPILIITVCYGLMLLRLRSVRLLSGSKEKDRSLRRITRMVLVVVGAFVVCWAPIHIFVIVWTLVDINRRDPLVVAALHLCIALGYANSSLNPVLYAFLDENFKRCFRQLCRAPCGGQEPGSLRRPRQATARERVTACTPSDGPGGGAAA
The species entered for a further series is Rattus norvegicus. Nature of the series: Selectivity ratio of Ki for delta opioid receptor in rat brain to mu opioid receptor in rat brain. It is filed as tissue-based.
For series [3], the target named is T1, Mu-type opioid receptor. Nature of the series: Agonist activity at mu opioid receptor in rat brain membrane by [35S]GTPgammaS binding assay. The class given is functional, cell membranes.
The target of series [4] is Mu-type opioid receptor (Rattus norvegicus) (UniProt P33535). Nature of the series: Agonist activity at opioid receptor in mu rat brain membrane by [35S]GTPgammaS binding assay relative to baseline in presence of opioid-selective antagonist naloxone. It is filed as functional, cell membranes. (GTPγS is a poorly hydrolysed GTP analogue; its binding reports G protein activation.)
Chain of Mu-type opioid receptor (Rattus norvegicus) (P33535 whole entry): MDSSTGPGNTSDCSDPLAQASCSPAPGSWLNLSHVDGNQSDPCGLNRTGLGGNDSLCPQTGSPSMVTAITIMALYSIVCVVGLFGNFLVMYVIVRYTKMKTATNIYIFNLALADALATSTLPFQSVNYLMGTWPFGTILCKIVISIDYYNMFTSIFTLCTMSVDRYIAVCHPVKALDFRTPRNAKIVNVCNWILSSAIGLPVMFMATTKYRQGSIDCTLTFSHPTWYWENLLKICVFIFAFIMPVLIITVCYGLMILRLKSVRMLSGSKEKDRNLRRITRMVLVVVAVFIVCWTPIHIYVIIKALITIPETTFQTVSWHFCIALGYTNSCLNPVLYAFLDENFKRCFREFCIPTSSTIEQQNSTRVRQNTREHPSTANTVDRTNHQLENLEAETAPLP

Series [5] has the same target. Nature of the series: Agonist activity at mu opioid receptor in rat brain membrane by [35S]GTPgammaS binding assay relative to baseline. The class given is functional, cell membranes.
Series [6] in a line: Half life in rat brain homogenate by RP-HPLC. The class given is ADME, tissue-based. The essentials: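 Peptide (1 mM stock in 50 mM Tris-HCl pH 7.4, 1:10 into homogenate) incubated at 37 °C with crude rat brain homogenate (5.0 mg/mL protein). Aliquots quenched with HCl, centrifuged, supernatant run on RP-HPLC. k from linear regression of ln(A/A0) vs time over at least 5 time points; t1/2 = ln2/k, pseudo-first-order. At least three experiments.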

T1 sequence (P33535 whole entry): as above

On to `Cc1cc(CC(N)C(=O)N[C@@H]2CCCC[C@@H]2C(=O)N[C@@H](Cc2c[nH]c3ccccc23)C(=O)NC(Cc2ccc(F)cc2)C(N)=O)cc(C)c1O` (some centres undefined), for which the Ki (usually the dissociation constant of the complex between target and ligand, obtained from inhibition or displacement) on Mu-type opioid receptor [1] was 11.1 nM; in series [2], 2640 nM. In the series filed under Rattus norvegicus, the Ratio Ki was 237. At Mu-type opioid receptor [3], the midpoint of the response, the EC50, lay at 8.1 nM. Moreover, the results for the Emax in series [4] and in series [5] were 127% and 163%, respectively.

With `NC(=O)C(Cc1ccc(F)cc1)NC(=O)[C@H](Cc1c[nH]c2ccccc12)NC(=O)[C@@H]1CCCC[C@@H]1NC(=O)[C@@H](N)Cc1ccc(O)cc1` (some centres undefined), the Ki on Mu-type opioid receptor [1] amounted to 143 nM; in series [2], 7820 nM. The Ratio Ki in the series filed under Rattus norvegicus came out at 54.

For the compound `Cc1cc(CC(N)C(=O)N[C@@H]2CCCC[C@@H]2C(=O)N[C@@H](Cc2c[nH]c3ccccc23)C(=O)N[C@H](C(N)=O)[C@@H](C)c2ccccc2)cc(C)c1O` (some centres undefined), the Ki at Mu-type opioid receptor [1] was 0.93 nM; in series [2], 123 nM. The Ratio Ki in the series filed under Rattus norvegicus was found to be 132. Further, on Mu-type opioid receptor [3], the midpoint of the response, the EC50, lay at 22.1 nM. Also, the results for the Emax in series [4] and in series [5] were 145% and 162%, respectively.

Regarding `NC(=O)C(Cc1ccc(F)cc1)NC(=O)[C@H](Cc1c[nH]c2ccccc12)NC(=O)[C@H]1CCCC[C@H]1NC(=O)[C@@H](N)Cc1ccc(O)cc1` (some centres undefined), the values for the Ki (on Mu-type opioid receptor [1]; in series [2]) were 3.2 nM and 571 nM, respectively. Besides, the Ratio Ki in the series filed under Rattus norvegicus is 178. Besides, a half-maximal response at Mu-type opioid receptor [3] (EC50) required 380 nM. The half-life (usually how long it takes for the measured level to halve) in series [6] is > 20 h. The Emax (as a rule, the size of the effect at its maximum, as opposed to the concentration needed) stood at 125% in series [4] and 174% in series [5].

As for `Cc1cc(CC(N)C(=O)N[C@@H]2CCCC[C@@H]2C(=O)N[C@@H](Cc2c[nH]c3ccccc23)C(=O)N[C@@H](C(N)=O)[C@H](C)c2ccccc2)cc(C)c1O` (some centres undefined), the values for the Ki (on Mu-type opioid receptor [1]; in series [2]) were 4.11 nM and 287 nM, respectively. Besides, the Ratio Ki in the series filed under Rattus norvegicus was determined as 69.

`NC(=O)[C@H](Cc1ccccc1)NC(=O)[C@H](Cc1ccccc1)NC(=O)[C@@H]1CCCN1C(=O)[C@@H](N)Cc1ccc(O)cc1` [ENDOMORPHIN 2] gave a half-life in series [6] of 0.095 h. In addition, the Emax in series [4] stood at 123%; in series [5], 163%.

On to `C[C@H](c1ccccc1)[C@@H](NC(=O)[C@H](Cc1ccccc1)NC(=O)[C@H]1CCCC[C@H]1NC(=O)[C@@H](N)Cc1ccc(O)cc1)C(N)=O`, for which, in series [2], the affinity corresponds to a Ki of 1270 nM.

As for `C[C@@H](NC(=O)[C@@H](N)Cc1ccc(O)cc1)C(=O)NCC(=O)N(C)[C@@H](Cc1ccccc1)C(=O)NCCO`, the maximal response (Emax) amounted to 119% in series [4] and 178% in series [5].

In series [6], `NC(=O)[C@H](Cc1ccccc1)NC(=O)[C@H](Cc1c[nH]c2ccccc12)NC(=O)[C@@H]1CCCN1C(=O)[C@@H](N)Cc1ccc(O)cc1` [ENDOMORPHIN-1] returned a half-life of 0.105 h. Moreover, the Emax came out at 124% in series [4] and 149% in series [5].

In the case of `NC(=O)C(Cc1ccc(F)cc1)NC(=O)[C@H](Cc1ccccc1)NC(=O)[C@H]1CCCC[C@H]1NC(=O)[C@@H](N)Cc1ccc(O)cc1` (some centres undefined), the affinity in series [2], expressed as Ki, was 366 nM.

With `C[C@@H](c1ccccc1)[C@H](NC(=O)[C@H](Cc1ccccc1)NC(=O)[C@H]1CCCC[C@H]1NC(=O)[C@@H](N)Cc1ccc(O)cc1)C(N)=O`, the Ki in series [2] is 661 nM. This Ki is about 1.8-fold higher than that of the compound before.

On to `NC(=O)C(Cc1ccc(F)cc1)NC(=O)[C@H](Cc1ccccc1)NC(=O)[C@@H]1CCCC[C@@H]1NC(=O)[C@@H](N)Cc1ccc(O)cc1` (some centres undefined), for which, in series [2], the Ki came to 689 nM. This Ki and that of the compound before are within 1.5-fold of each other.

In the case of `C[C@H](c1ccccc1)[C@@H](NC(=O)[C@H](Cc1c[nH]c2ccccc12)NC(=O)[C@H]1CCCC[C@H]1NC(=O)[C@@H](N)Cc1ccc(O)cc1)C(N)=O`, the Ki at Mu-type opioid receptor [1] is 34.6 nM; in series [2] it was 3360 nM. Moreover, in the series listed under Rattus norvegicus, the Ratio Ki is 97.

Turning to `C[C@@H](c1ccccc1)[C@H](NC(=O)[C@H](Cc1c[nH]c2ccccc12)NC(=O)[C@H]1CCCC[C@H]1NC(=O)[C@@H](N)Cc1ccc(O)cc1)C(N)=O`, the results for the Ki (at Mu-type opioid receptor [1]; in series [2]) were 4.2 nM and 1440 nM, respectively. For the same compound, the Ratio Ki in the series filed under Rattus norvegicus came to 343. Besides, at Mu-type opioid receptor [3], the EC50 (commonly the concentration at which the effect is half-maximal) was 264 nM. Besides, the half-life in series [6] was > 20 h. For the same compound, the Emax in series [4] stood at 130%; in series [5], 162%.

Take `Cc1cc(CC(N)C(=O)N[C@@H]2CCCC[C@@H]2C(=O)N[C@@H](Cc2ccccc2)C(=O)N[C@H](C(N)=O)[C@@H](C)c2ccccc2)cc(C)c1O` (some centres undefined): the Ki at Mu-type opioid receptor [1] was determined as 0.47 nM; in series [2], 142 nM. The Ratio Ki in the series filed under Rattus norvegicus turned out to be 302. The compound further returned an EC50 at Mu-type opioid receptor [3] of 17 nM. Also, in series [6], the half-life is > 20 h. Also, the Emax in series [4] amounted to 146%; in series [5], 159%.

In the case of `Cc1cc(CC(N)C(=O)N[C@@H]2CCCC[C@@H]2C(=O)N[C@@H](Cc2ccccc2)C(=O)N[C@@H](C(N)=O)[C@H](C)c2ccccc2)cc(C)c1O` (some centres undefined), the Ki amounted to 9.7 nM on Mu-type opioid receptor [1] and 198 nM in series [2]. In addition, the Ratio Ki in the series listed under Rattus norvegicus was 20.

As for `Cc1cc(CC(N)C(=O)N[C@@H]2CCCC[C@@H]2C(=O)N[C@@H](Cc2ccccc2)C(=O)NC(Cc2ccc(F)cc2)C(N)=O)cc(C)c1O` (some centres undefined), affinity in series [2] was put at a Ki of 96 nM. The half-life in series [6] is > 20 h.
